# An excerpt weighted towards active compounds, which were near 5.4% of everything screened.
# PostGolgi ctrl: growth inhibition of yeast control strain, primary screen, counter-screen for post-Golgi transport modulator project; efflux-deficient yeast background strain, growth absorbance A615, 16 h; inhibition, % at 10 µM; 98,000 compounds, 5% hits; AID 738, 2007
# E coli WT exp: growth inhibitors of wild-type E. coli, primary screen, strain BW25113, expanded library, OD600; 98,000 compounds, 0.15% hits; AID 710, 2007; growth inhibition, % at 100 µM; OD600 absorbance;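 active = growth inhibition above about 50% at one test dose, limit read from the data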;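 note: growth measured after 20 h incubation at 37 °C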
# PLAP activator: PLAP enzyme activators, biochemical, luminescence, HTS | purified PLAP enzyme, luminescent substrate read-out; active compounds read high | 96,000 compounds, 1.2% hits | activation fold at 20 µM | Alkaline phosphatase, placental type (Homo sapiens), P05187; in the data active = activation fold above about 2
# Target sequence (P05187 whole entry, looked up): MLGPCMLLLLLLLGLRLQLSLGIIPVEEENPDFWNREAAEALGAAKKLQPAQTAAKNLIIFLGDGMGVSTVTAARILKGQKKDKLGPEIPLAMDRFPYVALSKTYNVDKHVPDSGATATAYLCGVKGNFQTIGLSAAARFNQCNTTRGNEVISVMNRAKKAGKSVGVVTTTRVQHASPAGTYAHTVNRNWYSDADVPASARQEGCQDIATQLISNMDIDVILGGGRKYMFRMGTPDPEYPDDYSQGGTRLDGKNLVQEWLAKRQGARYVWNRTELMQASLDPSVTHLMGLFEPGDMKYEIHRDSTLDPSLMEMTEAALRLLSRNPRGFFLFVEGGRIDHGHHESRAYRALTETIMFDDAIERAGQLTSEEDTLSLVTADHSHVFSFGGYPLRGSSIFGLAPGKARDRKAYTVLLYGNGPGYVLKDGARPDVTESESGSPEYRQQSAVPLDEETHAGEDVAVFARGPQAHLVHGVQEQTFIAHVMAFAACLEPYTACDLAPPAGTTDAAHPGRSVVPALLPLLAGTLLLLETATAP
# tolC growth inh: growth inhibitors of E. coli tolC mutant, primary screen, strain BW25113 ΔtolC::kan, 384-well | OD615 | growth inhibition, % at 10 µM (by protocol) | 65,000 compounds, 2.2% hits | AID 573, 2007;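 active = growth inhibition at or above a cutoff equal to the mean over every tested compound plus 3 SD, cut at about 60% in these data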;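 note: growth measured after 20 h incubation at 37 °C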
#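 Test system: tolC-deleted E. coli BW25113; medium: LB with kanamycin 50 µg/mL; compound: single-point testing at 10 µM; incubation: 20 h compound exposure of bacteria at 37 °C; signal: OD at 615 nm; evaluation: growth inhibition in percent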
# HePTP inh: inhibitors of human HePTP phosphatase, primary screen, biochemical, absorbance, leukemia target; recombinant HePTP phosphatase activity, OD absorbance; inhibition, % at 20 µM; Tyrosine-protein phosphatase non-receptor type 7 (Homo sapiens), P35236; 110,000 compounds, 0.64% hits; in the data active = inhibition above about 50%;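 note: plate controls were vehicle for no effect and reference inhibitor for full effect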
# PostGolgi yeast: phenotypic screen on post-Golgi transport, primary screen. post-Golgi transport phenotypic cell assay. inhibition, % at 10 µM. 98,000 compounds, 0.9% hits. AID 739, 2007;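 note: yeast cells grown in 1536-well plates; yeast grown about 18 h at 30C before absorbance read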
# Starred values were filed as active, the others as inactive; · = not tested or not shown. Cut-off read from the data, not from the text of the source, unless noted: active = inhibition above about 30%; inactive = the rest.
SMILES,PostGolgi ctrl,E coli WT exp,PLAP activator,tolC growth inh,HePTP inh,PostGolgi yeast
Cc1cc(NC(=O)CSc2nnc(C3COc4ccccc4O3)o2)no1 (stereo not given),42.1*,-17.0,1,-19.8,5.9,0.7
Cc1[nH]nc2c1C(c1ccccn1)N(c1ccc(Br)cc1)C2=O (stereo not given),7.4,8.0,1.6,0.0,6.3,-8.4
COc1ccc(CCNC(=O)COc2ccc(Cl)cc2Br)cc1OC,·,·,·,·,-8.0,·
Cc1ccc(-n2c(C)cc(C3N=C(N)Nc4nc5ccccc5n43)c2C)c(C)c1 (stereo not given),45.9*,-21.0,5.4,100.0*,4.6,0.6
O=C(c1cccs1)N1N=C(c2ccccc2)CC1c1ccccc1 (stereo not given),69.0*,-4.0,1.2,·,0.5,1.1
Cc1ccc(C)c(Oc2nnnn2-c2ccccc2)c1,13.7,8.0,1.1,14.5,7.3,10.7
CCOC(=O)c1c(NC(=O)c2ccc(OC)c([N+](=O)[O-])c2)sc2c1CCCC2,·,·,·,·,0.1,·
Cc1ccccc1C(=O)N1CCN(c2ccc(NC(=O)CSc3ccc(Cl)cc3)cc2)CC1,52.7*,-19.0,1.3,·,·,78.5*
CCCC(C)C(=O)Nc1nc(C)c(-c2csc(Nc3ccc(Cl)cc3)n2)s1 (stereo not given),33.9*,-2.0,1.2,·,·,0.2
O=C1CC(c2ccccc2)CC(O)=C1C=NCCC(c1ccccc1)c1ccccc1 (stereo not given),·,·,·,·,5.0,·
O=c1c(-c2nc3ccccc3s2)cccn1Cc1ccc(Cl)c(Cl)c1,35.9*,-15.0,1.1,·,·,-9.7
Cc1ccccc1OCc1nnc(Sc2nc3ccc([N+](=O)[O-])cc3s2)n1-c1ccccc1,·,·,·,·,3.7,·
COc1ccccc1N1CCN(C(c2ccccn2)c2nnnn2C2CCCCC2)CC1 (stereo not given),7.8,3.0,1.7,·,·,4.3
Cc1c(Cc2ccccc2)sc(N)c1C(N)=O,38.3*,7.0,1.1,11.8,1.9,0.3
c1ccc(C(=NCCN=C(c2ccccc2)c2ccccc2)c2ccccc2)cc1,·,·,·,·,3.2,·
Cc1nn(-c2ccccc2)c(C)c1C(=O)OCC(=O)N1CCN(S(=O)(=O)c2ccccc2)CC1,96.5*,-9.0,1.7,1.0,1.4,29.8
COc1c(Cl)cc(C(=O)Nc2ccc(C)cc2[N+](=O)[O-])cc1Cl,·,·,·,·,-15.3,·
Cc1cc(-n2c(C)cc(C(=O)CSc3ncnc4ccccc34)c2C)no1,40.4*,-6.0,1,12.1,4.0,-0.3
CCOC(=O)C1=C(O)/C(=C/c2ccccc2)SC1=Nc1ccc(F)cc1,·,·,·,·,6.9,·
COc1ccc(C)cc1NC(=O)C(=O)NNC(=O)c1ccco1,12.0,1.0,2.5*,·,·,0.6
Cc1ccccc1C(=O)NCC1CCCO1 (stereo not given),·,·,·,·,1.8,·
CCOC(=O)c1cnc(-n2nc(C)cc2C)nc1NC,-3.1,12.0,1.6,56.3,7.2,4.4
CC(=O)Nc1ccc(N=Cc2ccc(Cl)c([N+](=O)[O-])c2)cc1,·,·,·,·,-12.9,·
COc1ccc(NC(=O)CSc2nnc(Cc3ccccc3)o2)c(OC)c1,10.5,10.0,2.3*,19.8,7.5,-0.2
COc1ccc(/C=C2\C(=O)NC(=O)N(c3cccc(Br)c3)C2=O)c(C)c1,·,·,·,·,3.5,·
SMILES,PostGolgi ctrl,E coli WT exp,PLAP activator,tolC growth inh,HePTP inh,PostGolgi yeast
O=C(NC1CC2CCCC(C1)N2Cc1ccco1)NC12CC3CC(CC(C3)C1)C2 (stereo not given),7.7,2.0,2.2*,-4.2,5.4,-3.6
Nc1nc(SCc2ccccc2)ns1,18.6,11.0,0.8,3.7,7.6,-5.7
CCOC(=O)N/N=C(/C)c1ccc([N+](=O)[O-])o1,1.9,51.0*,1,·,·,-3.2
COc1ccc(Cc2nn3c(-c4cc(OC)c(OC)c(OC)c4)nnc3s2)cc1,35.5*,6.0,1.7,30.3,2.1,19.3
O=C1CC(=O)N(Cc2ccccc2)CCN1Cc1ccccc1,·,·,·,·,-14.1,·
Cc1noc(C)c1CSc1nnnn1-c1ccc(Cl)cc1,30.2*,0.0,1.4,2.3,0.9,17.8
Cc1ccc(OCc2nc(C#N)c(NCc3ccc4c(c3)OCO4)o2)cc1,31.2*,-11.0,1.2,81.3*,3.8,1.4
COC(=O)CCC(=O)Nc1cccc2ccccc12,34.1*,6.0,1,·,·,10.8
O=C(Nc1c(C(=O)N2CCCCCC2)cnn1-c1ccccc1)c1cccc(F)c1,·,·,·,·,-10.9,·
COc1ccc(OC)c(C2=Nn3c(nnc3-c3cc(OC)c(OC)c(OC)c3)SC2)c1,24.3,-1.0,1.4,13.6,5.0,8.6
Cc1c(NC(=O)c2ccco2)cccc1-c1nc2ncccc2o1,·,·,·,·,-6.2,·
CCOC(=O)C1CCN(C(=O)c2c(-c3c(Cl)cccc3Cl)noc2C)CC1,8.1,-7.0,1.6,-12.6,-3.7,32.6*
COc1cc(C(=O)NCc2cccc3ccccc23)cc(Cl)c1OC,39.3*,-18.0,0.9,·,·,0.3
CCCCNC(=O)CCn1c(=O)c2ccccc2n(CC(=O)N2CC(C)CC(C)C2)c1=O (stereo not given),9.4,3.0,1.4,-7.6,6.7,13.8
N#Cc1c(-c2ccc(Cl)cc2Cl)nc2n(c1=O)CCS2,32.1*,6.0,1.5,14.6,2.6,-5.2
c1ccc(COc2ccc(Nc3ncnc4nc[nH]c34)cc2)cc1,69.9*,-5.0,2.3*,3.3,-1.1,-1.2
O=C1CN(c2ccccc2F)C(=O)CN1c1ccccc1F,37.0*,6.0,0.9,8.1,5.1,13.4
N#CC1=C(N)SC(N)=C(C#N)C1CCC1CCCCC1,9.4,8.0,1,99.1*,-0.9,-2.4
CCSc1nc2c(c(=O)n(C)c(=O)n2C)n1Cc1ccc(Cl)cc1,·,·,·,39.7,0.4,·
Cc1ccc(N(CC(O)Cn2c3ccccc3c3ccccc32)S(C)(=O)=O)c(C)c1 (stereo not given),51.2*,-1.0,1,·,·,-6.2
Cc1ccc(OCC(=O)Nc2cc([N+](=O)[O-])ccc2Cl)c(Br)c1,·,·,·,·,1.0,·
Oc1ccc2ccccc2c1C=Nc1ccc2oc(-c3ccccc3Br)nc2c1,·,·,·,·,-18.2,·
Cc1ccc2ccc(S(=O)(=O)NCc3cccnc3)cc2c1,·,·,·,·,7.0,·
Oc1ccc(-c2[nH]ncc2-c2ccc(Cl)cc2)c(O)c1,23.4,30.0,1.6,100.0*,-0.7,-4.3
O=C(Nc1ccc(Cl)cc1)Nc1ccc2c(c1)OCCO2,·,·,·,·,105.0*,·
SMILES,PostGolgi ctrl,E coli WT exp,PLAP activator,tolC growth inh,HePTP inh,PostGolgi yeast
COc1ccc(NC(=O)COc2ccc(-c3ccc(C)cc3)cc2)cc1,·,·,·,·,5.4,·
CCc1nc(NC(C)C)c2oc3ccccc3c2n1,8.5,7.0,·,6.8,4.3,-1.1
O=C(c1cc2ccccc2oc1=O)N(Cc1ccc2c(c1)OCO2)Cc1ccco1,42.3*,-11.0,1.3,50.4,3.9,-7.7
COc1ccc(/C=C/C(=O)C(C)(C)O)cc1,·,·,·,·,-4.2,·
O=C(Cc1ccc(Br)cc1)Nc1ccc(F)cc1,·,·,·,·,9.6,·
O=C(O)c1cc(-c2cccs2)nc2ccccc12,·,·,·,·,92.5*,·

# Bioassay records as filed in PubChem.
